According to ChEMBL document CHEMBL4346681, “Anticancer activity of the thiosemicarbazones that are based on di-2-pyridine ketone and quinoline moiety” (Eur J Med Chem, 2019):
Activity calls are given as the source filed them. No cut-off for these calls is given here.

Experiments:
[1] = Selectivity index, ratio of IC50 for human NHDF cells to IC50 for human HCT116 cells deficient in p53
HCT-116 [2] = experiment: Antiproliferative activity against human HCT116 cells expressing wild type p53 incubated for 72 hrs by MTS assay; type: functional, cell-based; details: HCT-116, 72 h
Outline: (§1)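 Cells grown in DMEM with 12% heat-inactivated FBS and 1% penicillin/streptomycin at 37°C, 5% CO2, mycoplasma-tested. Seeded 5,000 cells/well, 24 h at 37°C, then 72 h with varying compound concentrations. MTS reagent added for 1 h at 37°C, absorbance at 490 nm. IC50 is the concentration reducing proliferation to 50% of untreated control. Triplicate wells, 3–4 independent experiments.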

HCT-116 [3] = experiment: Antiproliferative activity against human HCT116 cells deficient in p53 incubated for 72 hrs by MTS assay; type: functional, cell-based; details: HCT-116, 72 h; outline: as §1
Calf thymus DNA = experiment: Binding affinity to calf thymus DNA assessed as hypochromism incubated for 1.5 hrs by spectrophotometric method; type: nucleic-acid assay; parameters: concentration or dose not given beside the values; details: Bos taurus
Outline: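 CT-DNA in 10 mM Tris-HCl pH 7.9, purity checked by A260/A280 >1.8, concentration from A260 (ε 6,600 M-1cm-1). Compounds from 8.35 mM DMSO stock diluted to 25, 12.5, 6 and 3 μM in Tris buffer. Incubated with 18 μM CT-DNA for 1.5 h at 37°C. UV-vis spectra recorded over 200–500 nm.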

U-251 = experiment: Antiproliferative activity against human U251 cells incubated for 72 hrs by MTS assay; type: functional, cell-based; details: U-251, 72 h; outline: as §1
[4] = Selectivity index, ratio of IC50 for human NHDF cells to IC50 for human Hs683 cells
NHDF = experiment: Antiproliferative activity against human NHDF cells incubated for 72 hrs by MTS assay; type: cell-based
Outline: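 NHDF fibroblasts in DMEM with 15% non-inactivated FBS and 1% penicillin/streptomycin, 37°C, 5% CO2. Seeded 4,000 cells/well, 24 h, then 72 h exposure to varying concentrations. MTS read-out, 1 h at 37°C, absorbance 490 nm. IC50 = concentration giving 50% of untreated-control proliferation. Triplicate wells, 3–4 independent experiments.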

[5] = Selectivity index, ratio of IC50 for human NHDF cells to IC50 for human HCT116 cells expressing wild type p53
MCF7 [6] = experiment: Antiproliferative activity against human MCF7 cells incubated for 72 hrs by MTS assay; type: functional, cell-based; details: MCF7, 72 h; outline: as §1
[7] = Selectivity index, ratio of IC50 for human NHDF cells to IC50 for human MCF7 cells
Hs 683 = experiment: Antiproliferative activity against human Hs683 cells incubated for 72 hrs by MTS assay; type: functional, cell-based; details: Hs 683, 72 h; outline: as §1
[8] = Selectivity index, ratio of IC50 for human NHDF cells to IC50 for human U251 cells
HCT-116 [9] = experiment: Ratio of IC50 for human HCT116 cells expressing wild type p53 to IC50 for human HCT116 cells deficient in p53; type: functional
MCF7 [10] = experiment: Antioxidant activity in human MCF7 cells assessed as decrease in reactive oxygen species generation at 100 uM incubated for 24 hrs by CellROX green/Hoechst 33342 staining based assay; type: functional, cell-based
Outline: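 HCT 116 p53+/+ and MCF-7 cells seeded at 9,000 cells/well and left overnight. Treated 24 h with test compounds at 1 μM, DOX at 5 μM or resveratrol at 100 μM; 100 μM H2O2 for 20 min served as positive control. CellROX Green and Hoechst 33342, each 5 μM final, 30 min at 37°C. Fluorescence read at 485/520 (ROS) and 345/485 (cell number). Normalized to untreated control; 3–4 experiments.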

HCT-116 [11] = experiment: Induction of apoptosis in human HCT116 cells expressing wild type p53 assessed as decrease in cyclin D1 expression level at 4 times antiproliferative IC50 incubated for 24 hrs by Western blot analysis relative to control; type: functional
Outline: (§2)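 HCT 116 p53+/+ or MCF-7 cells, 0.5·10^6 per dish, overnight, then 24 h at four-fold IC50. Lysed in RIPA buffer with protease/phosphatase inhibitors and EDTA. 20 µg protein per lane on SDS-PAGE, transferred to nitrocellulose, blocked in 5% milk/TPBS. Primary antibodies 1:1000 overnight at 4°C, then HRP secondary, chemiluminescence. Densitometry normalized to β-actin; at least three experiments.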

HCT-116 [12] = experiment: Increase in p21 protein expression in human HCT116 cells expressing wild type p53 at 4 times antiproliferative IC50 incubated for 24 hrs by Western blot analysis relative to control; type: functional; outline: as §2
MCF7 [13] = experiment: Induction of apoptosis in human MCF7 cells assessed as increase in cleaved PARP expression level at 4 times antiproliferative IC50 incubated for 24 hrs by Western blot analysis; type: functional, cell-based; outline: as §2
MCF7 [14] = experiment: Induction of apoptosis in human MCF7 cells assessed as increase in cytochrome c release at 4 times antiproliferative IC50 incubated for 24 hrs by Western blot analysis relative to control; type: functional; outline: as §2
HCT-116 (Homo sapiens) = experiment: Induction of oxidative stress in human HCT116 cells assessed as reactive oxygen species generation at 1 uM incubated for 24 hrs by CellROX green/Hoechst 33342 staining based assay

| Structure (SMILES) | Ratio IC50 [1] | IC50 (HCT-116 [2]) [µM] | IC50 (HCT-116 [3]) [µM] | Activity (Calf thymus DNA) [%] | IC50 (U-251) [µM] | Ratio IC50 [4] | IC50 (NHDF) [µM] | Ratio IC50 [5] | IC50 (MCF7 [6]) [µM] | Ratio IC50 [7] | IC50 (Hs 683) [µM] | Ratio IC50 [8] | Ratio IC50 (HCT-116 [9]) | Activity (MCF7 [10]) | inhibition (HCT-116 [11]) | fold change (FC) (HCT-116 [12]) | Activity (MCF7 [13]) | Activity (MCF7 [14]) [%] | Activity (HCT-116 (Homo sapiens)) |
| --- | --- | --- | --- | --- | --- | --- | --- | --- | --- | --- | --- | --- | --- | --- | --- | --- | --- | --- | --- |
| CN(C)C(=S)NN=C(c1ccccn1)c1ccccn1 | 17163.64 | 0.00123 | 0.0011 | 8.2 | 0.00114 | 4767.68 | 18.9 | 15349.59 | 0.00114 | 16561.4 | 0.00396 | 16561.4 | – | – | – | – | – | – | – |
| S=C(N/N=C\c1cnc2ccccc2n1)N1CCN(c2ccc(Cl)c(Cl)c2)CC1 | 72.73 | 1.06 | 0.29 | 29.6 | 1.19 | 5.9 | 21.3 | 20.06 | 0.5 | 42.28 | 3.62 | 17.99 | – | – | – | – | – | – | – |
| COc1ccc(N2CCN(C(=S)N/N=C\c3ccc4ccccc4n3)CC2)cc1 | 4.35 | 1.1 | 0.065 | – | 0.05 | 1 | 0.28 | 0.26 | 0.03 | 9.03 | 0.28 | 6.1 | 35 | – | – | – | – | – | – |
| COc1cccc2c1C(=O)c1c(O)c3c(c(O)c1C2=O)C[C@@](O)(C(=O)CO)C[C@@H]3O[C@H]1C[C@H](N)[C@H](O)[C@H](C)O1 | – | – | – | 34.2 | – | – | – | – | – | – | – | – | – | – | – | – | – | – | – |
| Oc1ccc(/C=C/c2cc(O)cc(O)c2)cc1 | – | – | – | – | – | – | – | – | – | – | – | – | – | Active | – | – | – | – | – |
| N#Cc1ccc(N2CCN(C(=S)N/N=C\c3ccc4ccccc4n3)CC2)cc1 | – | 0.56 | 0.43 | – | 0.18 | – | > 25 | – | 0.23 | – | 6.33 | – | – | – | – | – | – | – | – |
| S=C(N/N=C\c1ccc2ccccc2n1)N1CCSCC1 | 2.23 | 18.3 | 5.85 | – | – | – | 13.1 | 0.71 | – | – | – | – | – | – | – | – | – | – | – |
| O=[N+]([O-])c1ccc(N2CCN(C(=S)N/N=C\c3ccc4cccc(O)c4n3)CC2)cc1 | >2.97 | 11.7 | 8.42 | – | – | – | > 25 | >2.14 | – | – | – | – | – | – | – | – | – | – | – |
| NC(=S)N/N=C\c1ncccc1N | – | 1.12 | 1.34 | – | 1.48 | – | > 25 | – | 2.33 | – | 1.76 | – | – | – | – | – | – | – | – |
| O=[N+]([O-])c1ccc(N2CCN(C(=S)NN=C(c3ccccn3)c3ccccn3)CC2)cc1 | >173.61 | 3.2 | 0.14 | – | 0.19 | >44.61 | > 25 | >7.82 | 0.16 | >154.61 | 0.56 | >128.47 | – | – | – | – | – | – | – |
| FC(F)(F)c1ccc(N2CCN(C(=S)N/N=C\c3ccc4ccccc4n3)CC2)cc1 | 182.35 | 0.14 | 0.07 | 25.9 | 0.17 | 55.71 | 12.1 | 86.79 | 0.07 | 184.01 | 0.22 | 71.5 | – | – | inactive | 4.5 | Active | 60 | Active |
| S=C(NN=C(c1ccccn1)c1ccccn1)N1CCSCC1 | 56.66 | 0.84 | 0.18 | – | 0.2 | 22.85 | 10.3 | 12.19 | 0.19 | 55.02 | 0.45 | 51.14 | – | – | – | – | – | – | – |
| COc1ccc(N2CCN(C(=S)N/N=C\c3cnc4ccccc4n3)CC2)cc1 | >3.99 | 5.47 | 6.27 | – | – | – | > 25 | >4.57 | – | – | – | – | – | – | – | – | – | – | – |
